# Screens from PubChem.
# Runt-SMMHC FRET = blocks binding of human RUNX1 Runt domain to CBFb-SMMHC; Cerulean-Runt/Venus-CBFb-SMMHC FRET ratio 530/480, 1 h; actives 0.74% (n = 220,000); inhibition, % at 20 µM; AID 1434;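 active means mean inhibition across duplicate retests at 20 µM reaching about 50%, limit read from the data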;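 further: inhibitors lower the FRET ratio by blocking Runt binding to CBFb-SMMHC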
# Target sequence (Q01196 whole entry, looked up, the tested form may be a part): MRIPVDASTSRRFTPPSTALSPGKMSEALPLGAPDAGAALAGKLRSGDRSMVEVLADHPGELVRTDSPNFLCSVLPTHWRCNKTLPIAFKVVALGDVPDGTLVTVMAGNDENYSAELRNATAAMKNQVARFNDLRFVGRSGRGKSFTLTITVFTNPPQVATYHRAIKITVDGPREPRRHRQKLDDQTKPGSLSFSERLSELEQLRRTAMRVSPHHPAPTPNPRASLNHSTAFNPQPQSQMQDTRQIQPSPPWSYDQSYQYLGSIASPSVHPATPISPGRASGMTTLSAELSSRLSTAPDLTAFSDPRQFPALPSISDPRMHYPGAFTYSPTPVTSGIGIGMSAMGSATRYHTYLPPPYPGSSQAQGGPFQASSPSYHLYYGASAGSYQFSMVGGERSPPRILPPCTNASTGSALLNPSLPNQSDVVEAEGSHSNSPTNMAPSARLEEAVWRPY
# Target sequence (Q13951 whole entry, looked up, the tested form may be a part): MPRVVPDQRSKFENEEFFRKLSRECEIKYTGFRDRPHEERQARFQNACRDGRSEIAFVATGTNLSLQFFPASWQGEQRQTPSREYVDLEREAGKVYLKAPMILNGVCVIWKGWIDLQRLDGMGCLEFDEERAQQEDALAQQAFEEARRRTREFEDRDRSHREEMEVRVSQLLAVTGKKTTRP
# Runt-CBFb FRET = Runt domain-CBFb interaction inhibition. inhibition, % at 20 µM. actives 0.46% (n = 220,000). AID 1496. Q01196+Q13951. Cerulean-Runt/Venus-CBFb FRET ratio 530/480, 1 h;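 active means inhibition over about 50% at 20 µM in the single-dose screen, limit read from the data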
#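 Assay system: Cerulean-Runt domain fusion protein, energy donor; Signal: fluorescence energy transfer, 422 nm excitation, 530/480 nm emission; Timing: 1 h compound exposure, room temperature; Control set: unlabeled CBFb; Medium: Tris buffer pH 7.5 with salts and BSA; Compound: single test concentration of 20 µM, 1% DMSO final; Probe or stimulus: Venus-CBFb 100 nM.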
# TbHK1 inh = blocks Trypanosoma brucei hexokinase 1 activity; recombinant TbHK1, G6PDH-coupled NADH A340; actives 0.11% (n = 220,000); AID 1430; inhibition, % at 10 µM;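 active means inhibition of 50% or more in the single-dose primary screen; inactive means inhibition below 50%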
# RanGTP-Impb inh = inhibitors of RanGTP-importin-beta interaction, primary screen, biochemical, FRET, CFP-Ran, YFP-importin-beta, homogeneous. cell-free CFP-Ran/YFP-importin-beta FRET ratio. inhibition, % (test concentration not listed). actives 1.1% (n = 300,000);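 active means more than half of the replicate wells show a fall in the fluorescence ratio signal beyond about 16%, limit read from the data, passing the limit was not always enough; inconclusive means exactly half of the replicate wells pass the set limit; inactive means fewer than half of replicates pass the limit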
# Hck-Nef inh = blocks Nef-activated human Hck kinase; actives 0.68% (n = 220,000); inhibition, % at 20 µM; Recombinant Hck-YEEI plus Nef, Z-Lyte FRET kinase assay; AID 463187; P08631;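 active means Hck-Nef kinase inhibition above about 50%, limit read from the data; inactive means inhibition below that limit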
# 14-3-3 Bad PPI = disrupts binding of bovine 14-3-3 zeta to phospho-Bad peptide. P63103. TR-FRET 14-3-3zeta/Dy647-pBad peptide displacement, 1 h. inhibition, % at 21.7 µM. actives 0.71% (n = 220,000). AID 781;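 active means inhibition above about 70%, limit read from the data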
# YIC counter = counter-screen: alters YIC FRET probe signal. IC50, µM. shares compounds with RanGTP-Impb inh. Purified YIC probe, intramolecular FRET ratio YFP/CFP. actives 40% (n = 1,000);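 active means fitted half-maximal inhibitory concentration no more than tenfold above the top dose tested; inconclusive means flat fit with 30 to 70% activity, or poor fit; inactive means half-maximal concentration beyond tenfold above the top dose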
# A number is an active result; – = inactive; ? = inconclusive; · = no result given. Hits are enriched below; roughly 2.2% of the tested compounds scored in any of these assays.
SMILES,Runt-SMMHC FRET,Runt-CBFb FRET,TbHK1 inh,RanGTP-Impb inh,Hck-Nef inh,14-3-3 Bad PPI,YIC counter
COc1ccc(/C=C(\NC(=O)c2ccc(C)cc2)C(=O)N2CCCCC2)cc1,·,·,·,–,·,·,·
O=C(NCC1CCN(Cc2ccccc2Cl)CC1)Nc1ccccc1F,·,·,·,17,·,·,–
CCc1c(C)sc(NC(=O)Cn2nc(C)c([N+](=O)[O-])c2C)c1C(N)=O,–,–,–,–,–,–,·
CCOC(=O)c1c(NC(=O)CSc2nnc3c(n2)[nH]c2ccc(F)cc23)sc(C(C)=O)c1C,–,–,–,·,–,–,·
CCN(CC)CCCN1C(=O)C(=O)/C(=C(/O)c2ccc(Cl)cc2)C1c1ccccn1 (stereo not given),–,–,·,–,·,·,·
CCOC(=O)/C(C#N)=C1/C=Nc2ccccc2N1,–,–,–,27,–,–,–
CCN1CCN(CCNC(=O)c2ccc(/C=C3\Sc4ccccc4N(Cc4ccccc4F)C3=O)cc2)CC1,–,–,–,–,–,–,·
Cc1cccn2c(=O)nc(SCC(=O)N3CCN(c4ccccc4)CC3)nc12,·,·,·,–,·,·,·
Cc1ccc(-n2c(O)c(C=Nc3ccc4c(c3)OCO4)c3ccccc3c2=O)cc1C,–,–,–,19,–,–,28
COc1cc2c(cc1OC)CN(Cc1ccccc1)CC2,·,·,·,18,·,·,–
O=C(O)c1cccc(Nc2c3ccccc3nc3ccccc23)c1,·,·,·,20,·,·,–
N/C(Cc1ccc(Cl)cc1)=N\OC(=O)c1ccccc1,–,–,–,–,–,–,·
CCN1C(=O)/C(=C2/C=Cc3cc(C)ccc3N2CC)N(C)C1=S,–,–,–,–,–,–,·
Cc1cc(-n2c(C)cc(C(=O)CSc3nnc4sc5ccccc5n34)c2C)no1,–,–,–,–,–,–,·
Cc1ccc(-c2ccc(/C=C(\C#N)C(N)=S)n2C)cc1,–,–,–,31,–,–,–
Cc1ccc(NC(=O)OCCNC(=O)OC(C)C)cc1,–,·,–,?,–,–,·
COc1cc(NC(=O)c2cc(-c3cccs3)on2)cc(OC)c1OC,–,–,–,28,–,–,–
Cc1cc(C)cc(NC(=O)N(CCC#N)Cc2cccs2)c1,–,–,–,–,–,–,·
CCOC(=O)N1CCN(c2cc(=O)n(-c3ccccc3C)c(=O)[nH]2)CC1,–,–,–,36,–,–,–
CCOC(=O)/C(=N\Nc1ccc(C(C)=O)cc1)c1csc(Nc2ccccc2)n1,–,–,–,17.9,–,–,–
Cc1ccc(-c2nc3cc(N)ccc3o2)cc1,–,–,–,21,–,–,–
Cc1cccc(OCC(=O)N/N=C/c2cc([N+](=O)[O-])ccc2N2CCOCC2)c1,–,–,–,?,–,–,·
CCOC(=O)c1cnc(SCC(=O)c2ccccc2)nc1N,–,–,–,–,–,–,·
CCOc1ccccc1NC(=O)CNS(=O)(=O)c1ccc2nc(C)sc2c1,–,–,–,–,–,–,·
Cc1ccc(Cl)cc1N(C)C(=O)Cn1ncc2c([nH]c3ccccc32)c1=O,·,·,·,–,·,·,·
SMILES,Runt-SMMHC FRET,Runt-CBFb FRET,TbHK1 inh,RanGTP-Impb inh,Hck-Nef inh,14-3-3 Bad PPI,YIC counter
OCCNc1c2ccccc2nc2ccccc12,116.4,108.8,–,39.9,–,–,4.89
COC(=O)c1cc2c(=O)n3ccccc3nc2n(Cc2cccnc2)c1=N,·,·,–,–,–,·,·
CCN1/C(=C2\SC(=S)N(Cc3ccccc3)C2=O)Sc2ccccc21,–,–,–,23.6,–,–,–
CC1CCCCN1C(=O)C(=O)c1cn(CC(=O)N2CCCCCC2)c2ccccc12 (stereo not given),·,·,·,–,·,·,·
CCCN(CCO)Cc1cccc(Br)c1,–,–,–,20,–,–,–
c1ccc2c(c1)nc(NCC1CCCO1)c1nnnn12 (stereo not given),–,–,–,23,–,–,28
COc1cccc(Oc2c(C)oc3c(CN4CCCC4)c(O)ccc3c2=O)c1,–,–,–,–,–,–,·
Nc1nc(N2CCOCC2)nc(N(c2ccccc2)c2ccccc2)n1,–,–,–,21,–,–,–
CSc1nc(-c2ccc(N(C)C)cc2)c(C#N)c(=O)n1C,85,–,–,17,–,–,9.4
CCc1nc(N)c(C#N)c(-c2ccc(F)cc2)c1C,–,–,–,23,–,–,–
CCc1nnc(NS(=O)(=O)c2ccc(N=CC3=C(O)CC(C)(C)CC3=O)cc2)s1,–,–,–,–,–,–,·
CCOCCCNC(=O)NC(=O)CN1CCN(S(=O)(=O)c2ccc3c(c2)OCCO3)CC1,–,–,–,19.1,–,–,–
O=C(C[N+]12CC[N+](CC(=O)c3ccc(F)cc3)(CC1)CC2)c1ccc(F)cc1,·,·,·,–,·,·,·
CC(C)N1CCc2c(sc(NC(=O)c3ccc([N+](=O)[O-])o3)c2C(N)=O)C1,·,·,·,–,·,·,·
N#CC1=C(N)OC2=C(CCc3ccccc32)C1c1ccccc1 (stereo not given),–,–,–,17.8,–,–,–
COc1ccc(OC)c(/C=C/C(=O)c2ccc3c(c2)OCCO3)c1,·,·,·,–,·,·,·
O=C(Cn1c(=O)c2cccn2c2cccnc21)NCCCN1CCN(c2ccc(F)cc2)CC1,·,·,·,32,·,·,–
COc1cc2c(cc1NC(=S)Nc1cccc3ccccc13)oc1ccccc12,–,–,–,18,–,–,–
CCc1ccc(C(=O)CSc2ncn[nH]2)cc1,–,–,–,18,–,–,–
Cc1ccccc1-n1c(=O)cc(N2CC(C)OC(C)C2)[nH]c1=O (stereo not given),–,–,–,63,–,–,–
CCC(=O)Nc1c(C#N)c2nc3ccccc3nc2n1C1CCCCC1,–,–,–,–,–,·,·
CCOc1cccc(/C=N/NC(=S)Nc2ccccc2[N+](=O)[O-])c1O,–,–,–,–,–,–,·
Cc1cc(N2C(=O)C(=O)/C(=C(/O)c3ccccc3)C2c2cccs2)no1 (stereo not given),–,–,–,–,–,–,·
O=[N+]([O-])c1ccc(Nc2c3ccccc3nc3ccccc23)cc1,–,–,–,25,–,–,–
COc1cccc(CN2C(=O)c3ccccc3S2(=O)=O)c1,·,·,·,–,·,·,·
SMILES,Runt-SMMHC FRET,Runt-CBFb FRET,TbHK1 inh,RanGTP-Impb inh,Hck-Nef inh,14-3-3 Bad PPI,YIC counter
Cc1cc(S(=O)(=O)n2cnc3cc([N+](=O)[O-])ccc32)ccc1Cl,–,–,–,–,–,–,·
CCCCn1c(N)c(N(CCOC)C(=O)CN2c3ccccc3CC2C)c(=O)[nH]c1=O (stereo not given),–,–,–,38.1,–,–,–
CN(C)CCCN(C(=O)c1ccc(Br)s1)c1nc2cc3c(cc2s1)OCCO3,·,·,·,22,·,·,–
CCCn1cnc2cc(NCc3ccc(Br)cc3)ccc21,·,·,·,19.4,·,·,–
CC(C)(CC(=O)O)CC(=O)N1CCN(c2cc(C(F)(F)F)nc3ccccc23)CC1,·,·,·,–,·,·,·
CCOC(=O)C1=C(C)NC2=C(C(=O)C(C(=O)OCC)C(c3ccccc3OC)C2)C1c1ccccn1 (stereo not given),83,–,–,18,–,–,23
